Data reported in ChEMBL document CHEMBL1255513, “Synthesis and biological evaluation of indomethacin analogs possessing a N-difluoromethyl-1,2-dihydropyrid-2-one ring system: a search for novel cyclooxygenase and lipoxygenase inhibitors” (Bioorg Med Chem Lett, 2010).
Active and inactive are the calls of the source. The calls are words filed in the database; no cut-off is given here.

Tests used:
[1] = Inhibition of potato 5-lipoxygenase by enzyme immunoassay; parameters: species or system Solanum tuberosum
[2] = tested on: Rattus norvegicus; assay: Antiinflammatory activity in rat assessed as inhibition of carrageenan-induced rat paw edema at 4.2 mg/kg, po after 3 hrs; type: functional
Method in brief: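 Carrageenan-induced foot paw edema in rats, with the agent given orally. Read-out is % inhibition of inflammation, measured 3 h after the oral dose. Animal work followed protocols approved by the University of Alberta Health Sciences Animal Welfare Committee.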

[3] = molecular target: T1, Prostaglandin G/H synthase 1 (Ovis aries, UniProt P05979); assay: Inhibition of ovine COX1 by enzyme immunoassay
T1 sequence (P05979 whole entry): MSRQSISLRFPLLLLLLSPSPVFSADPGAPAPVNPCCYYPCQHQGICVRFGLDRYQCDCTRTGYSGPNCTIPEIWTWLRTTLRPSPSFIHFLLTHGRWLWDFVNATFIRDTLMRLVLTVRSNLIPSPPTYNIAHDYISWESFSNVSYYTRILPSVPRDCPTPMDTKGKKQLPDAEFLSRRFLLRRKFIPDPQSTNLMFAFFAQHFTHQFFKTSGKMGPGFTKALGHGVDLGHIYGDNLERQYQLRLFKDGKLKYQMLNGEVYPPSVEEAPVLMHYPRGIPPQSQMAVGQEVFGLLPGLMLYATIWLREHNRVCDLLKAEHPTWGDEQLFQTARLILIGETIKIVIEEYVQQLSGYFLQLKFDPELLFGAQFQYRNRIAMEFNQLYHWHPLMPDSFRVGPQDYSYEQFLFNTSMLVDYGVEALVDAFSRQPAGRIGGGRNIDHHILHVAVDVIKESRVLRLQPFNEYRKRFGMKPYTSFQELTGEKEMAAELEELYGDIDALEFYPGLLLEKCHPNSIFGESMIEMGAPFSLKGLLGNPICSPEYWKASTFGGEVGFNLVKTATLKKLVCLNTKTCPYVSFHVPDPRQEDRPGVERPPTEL
Method in brief: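 COX inhibition was measured by enzyme immunoassay kit. IC50 is the mean of two determinations, with deviation from the mean below 10%.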

[4] = molecular target: T2, Prostaglandin G/H synthase 2 (Homo sapiens, UniProt P35354); assay: Inhibition of human recombinant COX2 by enzyme immunoassay
T2 sequence (P35354 whole entry): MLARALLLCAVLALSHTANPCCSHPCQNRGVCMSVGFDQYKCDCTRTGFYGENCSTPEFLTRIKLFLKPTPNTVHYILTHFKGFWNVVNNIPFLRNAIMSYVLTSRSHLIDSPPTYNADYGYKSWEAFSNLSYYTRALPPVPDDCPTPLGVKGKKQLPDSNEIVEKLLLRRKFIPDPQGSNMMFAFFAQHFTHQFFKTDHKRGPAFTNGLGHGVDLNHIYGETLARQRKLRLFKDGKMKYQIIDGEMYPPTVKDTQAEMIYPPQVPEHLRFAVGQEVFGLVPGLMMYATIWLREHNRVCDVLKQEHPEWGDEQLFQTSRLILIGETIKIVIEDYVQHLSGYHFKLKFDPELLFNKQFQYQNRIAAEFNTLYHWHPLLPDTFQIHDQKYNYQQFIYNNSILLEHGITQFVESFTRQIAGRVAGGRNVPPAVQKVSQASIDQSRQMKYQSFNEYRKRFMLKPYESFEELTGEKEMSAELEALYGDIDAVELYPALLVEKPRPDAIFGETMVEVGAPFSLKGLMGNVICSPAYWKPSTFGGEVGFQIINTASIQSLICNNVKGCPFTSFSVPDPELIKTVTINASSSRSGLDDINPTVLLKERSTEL

[5] = tested on: Rattus norvegicus; assay: Antiinflammatory activity in rat assessed as inhibition of carrageenan-induced rat paw edema at 100 mg/kg, po after 3 hrs; type: functional
Method in brief: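 Carrageenan-induced rat paw edema; test compound given orally at 100 mg/kg. Result is % inhibition of inflammation at 3 h after dosing. Protocol was approved by the University of Alberta Health Sciences Animal Welfare Committee.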

CC(Cc1ccc(O)c(O)c1)C(C)Cc1ccc(O)c(O)c1 (centres undefined) [NORDIHYDROGUAIARETIC ACID]
IC50 [1]: 13 µM

COc1ccc2c(c1)c(CC(=O)O)c(C)n2C(=O)c1ccc(Cl)cc1 [INDOMETHACIN]
inhibition in vivo at 4.2 mg/kg [2]: 50%

COc1ccc2c(c1)c(CC(=O)O)c(C)n2Cc1ccc(=O)n(C(F)F)c1
IC50 [3]: > 100 µM | IC50 [4]: > 100 µM | IC50 [1]: > 100 µM | inhibition in vivo at 100 mg/kg [5]: 16%

COc1ccc2c(c1)c(CC(=O)O)c(C)n2Cc1ccn(C(F)F)c(=O)c1
IC50 [3]: > 100 µM | IC50 [4]: 31 µM | IC50 [1]: > 100 µM | inhibition [5]: inactive

COc1ccc2c(c1)c(CC(=O)O)c(C)n2C(=O)c1ccn(C(F)F)c(=O)c1
IC50 [3]: > 100 µM | IC50 [4]: > 100 µM | IC50 [1]: > 100 µM | inhibition in vivo at 100 mg/kg [5]: 25.5%
